Screens: PubChem, Sanford-Burnham Center for Chemical Genomics
Sampled rows, rich in hits. Any-hit rate of the full collection: about 3.1%.
SENP8 block-1: human SENP8 protease inhibitors, primary screen, biochemical, fluorescence, Nedd8 protein substrate, uHTS. Sentrin-specific protease 8 (Homo sapiens), Q96LD8. recombinant SENP8. inhibition, % at 20 µM. hit rate 0.64% among 360,000; in the data active = inhibition mostly above about 40%, no sharp cut-off; inactive = mostly below about 27%
Target sequence (Q96LD8 whole entry, looked up): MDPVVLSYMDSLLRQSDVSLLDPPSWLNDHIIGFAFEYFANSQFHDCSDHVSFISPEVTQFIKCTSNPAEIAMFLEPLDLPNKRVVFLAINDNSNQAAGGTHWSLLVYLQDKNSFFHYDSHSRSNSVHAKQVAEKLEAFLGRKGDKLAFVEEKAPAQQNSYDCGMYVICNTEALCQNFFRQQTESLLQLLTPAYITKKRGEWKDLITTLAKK
SENP8 block-2: SENP8 protease inhibitors, primary screen, biochemical, luminescence. purified SENP8, Z-RLRGG-aminoluciferin cleavage. Sentrin-specific protease 8 (Homo sapiens), Q96LD8. inhibition, % at 10 µM. AID 2540, 2010. hit rate 1.2% among 330,000; in the data active = inhibition above about 50%
Apaf-1 inh: inhibitors of human Apaf-1 apoptosome, primary screen, biochemical, DEVD-Rh110 fluorescence, uHTS | Apoptotic protease-activating factor 1 (Homo sapiens), O14727 | reconstituted apoptosome caspase-3 activity | inhibition, % at 20 µM | hit rate 0.71% among 330,000 | AID 489030, 2010; active = inhibition of at least 40% at 20 µM;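 note: plate controls were DMSO wells for no effect and DEVD-CHO caspase inhibitor wells for full effect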
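detection = Rh110 fluorescence intensity | test system = biochemical Apaf-1 apoptosome reconstitution | also added = cytochrome c and DEVD-Rh110 substrate | schedule = 30 min plus 50 min, RT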
SENP6 block: SENP6 protease inhibitors, primary screen, biochemical, luminescence, uHTS; Recombinant SENP6 catalytic domain, aminoluciferin luminescence; inhibition, % at 10 µM; hit rate 1.8% among 330,000; AID 2599, 2010;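 active = inhibition above about 50% at the single tested dose, limit read from the data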;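 note: plate controls were DMSO wells with enzyme for no effect and DMSO wells lacking enzyme for full effect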
SENP7 block: SENP7 protease inhibitors, primary screen, biochemical, luminescence, uHTS | recombinant SENP7, Z-RLRGG-aminoluciferin luminescence, 40 min | inhibition, % at 5 µM | hit rate 1.5% among 330,000 | Sentrin-specific protease 7 (Homo sapiens), Q9BQF6;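 active = inhibition above about 50% at the single test dose, limit read from the data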;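 note: plate controls were DMSO with enzyme for no effect and no enzyme buffer wells for full effect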
UBC13 inh: UBC13 polyubiquitin chain formation inhibitors, primary screen, biochemical, TR-FRET, uHTS. inhibition, % at 20 µM. hit rate 0.47% among 330,000. AID 485273, 2010; in the data active = inhibition above about 45%, passing the limit was not always enough
Target sequence (P61088 whole entry, looked up): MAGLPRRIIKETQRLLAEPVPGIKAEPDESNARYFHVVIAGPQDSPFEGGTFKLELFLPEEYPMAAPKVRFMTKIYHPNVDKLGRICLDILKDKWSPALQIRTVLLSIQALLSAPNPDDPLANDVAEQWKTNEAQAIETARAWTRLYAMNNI
SENP8 confirm: SENP8 protease inhibitors, retest, confirmation, biochemical, luminescence, single concentration | shares compounds with SENP7 block | Recombinant SENP8, Z-RLRGG-aminoluciferin luminescence, 60 min | inhibition, % at 12.5 µM | hit rate 40% among 6,200;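 active = mean inhibition across replicates above about 50%, limit read from the data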
SENP6 conf: SENP6 protease inhibitors, confirmation, biochemical, luminescence, single concentration; shares compounds with SENP7 block; recombinant SENP6, Z-RLRGG-aminoluciferin luminescence; inhibition, % at 12.5 µM; hit rate 58% among 6,200; AID 488915, 2010
SENP7 conf: SENP7 protease inhibitors, retest, confirmation, biochemical, luminescence, single concentration | shares compounds with SENP7 block | inhibition, % at 12.5 µM | recombinant SENP7, Z-RLRGG-aminoluciferin luminescence, 40 min | AID 488917, 2010 | hit rate 69% among 6,200
Casp3 SENP sel: caspase-3 protease inhibitors, confirmation, selectivity assay for SENP inhibitor project, biochemical, single concentration; purified caspase-3, Z-DEVD-aminoluciferin luminescence, 60 min; shares compounds with SENP7 block; hit rate 60% among 6,200; inhibition, % at 12.5 µM;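 active = mean inhibition above about 50%, limit read from the data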;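 note: plate controls were enzyme with DMSO for no effect and wells without caspase-3 for full effect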
Target sequence (P42574 28-227 limits assumed): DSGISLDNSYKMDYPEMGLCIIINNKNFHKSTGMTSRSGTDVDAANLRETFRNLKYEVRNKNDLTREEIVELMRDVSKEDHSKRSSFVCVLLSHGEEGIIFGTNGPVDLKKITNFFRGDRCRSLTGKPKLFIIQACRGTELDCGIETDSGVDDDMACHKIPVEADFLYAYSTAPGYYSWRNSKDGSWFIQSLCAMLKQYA
Luc interf: counter-screen for SENP inhibitors: luminescence interference; shares compounds with SENP7 block; Pre-incubated SENP8/Z-RLRGG-aminoluciferin, luciferase luminescence interference; inhibition, % at 12.5 µM; hit rate 39% among 6,200;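 active = mean inhibition above about 50% when retested at one dose, limit read from the data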;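 note: plate controls were DMSO wells with completed reaction for no effect and substrate without enzyme for full effect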
The depositor's hits bear a star; . = no result given.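 Rule for the calls, unless noted: active = mean inhibition above about 50% in the one-dose retest (limit read from the data); inactive = the rest.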

SMILES	SENP8 block-1	SENP8 block-2	Apaf-1 inh	SENP6 block	SENP7 block	UBC13 inh	SENP8 confirm	SENP6 conf	SENP7 conf	Casp3 SENP sel	Luc interf
COC(=O)[C@@]12C[C@@H](CC(=O)N3CCN(C(=O)c4ccco4)CC3)C(=O)N(CCc3ccc(OC)c(OC)c3)C1=CCC(C)(C)C2	25	.	.	.	.	.	.	.	.	.	.
CCCCn1c(N)c(N(CCOC)C(=O)c2oc3c(Cl)cccc3c2C)c(=O)[nH]c1=O	16	.	.	.	.	.	.	.	.	.	.
Cc1cccc(C)c1-n1nnnc1C(c1ccccc1OC(F)(F)F)N1CCN(C/C=C/c2ccccc2)CC1 (stereo not drawn)	11	.	.	.	.	.	.	.	.	.	.
Cc1ccc(N=Nc2c(N)n(-c3ccccc3)[nH]c2=O)cc1	33	54*	19	76*	82*	-32	28	20	25	20	14
Cc1ncsc1C(=O)Nc1nc2c(s1)CC(C)CC2 (stereo not drawn)	-78	92*	0	96*	98*	6	-4	72*	93*	84*	26
O=C(Nc1nc2ccccc2[nH]1)C1CCCO1 (stereo not drawn)	24	-7	-31	-20	1	-2	.	.	.	.	.
CC(=O)c1sc(NC(=O)c2ccccc2C)nc1C	6	67*	-1	79*	82*	5	40	67*	93*	90*	52*
Cc1ccnc(NC(=O)c2ccc(C(=O)c3ccccc3)cc2)c1	-1	73*	18	80*	70*	14	72*	69*	93*	85*	78*
COC(=O)c1ccc(OCC(=O)c2ccc(O)cc2O)cc1	4	7	-10	24	21	4	.	.	.	.	.
COc1ccc(C(=O)/C=C/c2cccs2)c(OC(=O)c2cccc([N+](=O)[O-])c2)c1	29	67*	17	79*	39	-12	31	39	19	44	2
COc1ccccc1-c1csc(C(O)c2ccc(F)cc2)n1 (stereo not drawn)	16	.	.	.	.	.	.	.	.	.	.
Oc1ccccc1/C=N/Nc1nccnc1Cl	-12	83*	-3	80*	93*	-15	91*	91*	100*	94*	93*
CCOc1ccc(NC(=O)Nc2ccc3nsnc3c2)cc1	-6	-6	0	-8	-1	3	.	.	.	.	.
CC1=CC(=O)C=CC1=Nc1ccc(N(C)C)cc1	8	.	.	.	.	.	.	.	.	.	.
Cc1ccc(-c2nc3ccc(Cl)cn3c2Cc2cccc(Cl)c2)cc1	-176	.	.	.	.	.	.	.	.	.	.
CN1Cc2c(N3CCOCC3)nc3sc(C#N)c(N)c3c2CC1(C)C	-440	-7	8	-15	-6	-13	.	.	.	.	.
COc1ccc(OC)c(S(=O)(=O)Nc2cccc3ccccc23)c1	-18	11	-3	12	-8	2	.	.	.	.	.
OC(c1cccc(Cl)c1)c1ncc(-c2cccc(C(F)(F)F)c2)[nH]1 (stereo not drawn)	16	.	.	.	.	.	.	.	.	.	.
CCc1ccc(Nc2nnc(SCC(=O)Nc3ccc(C(=O)O)cc3)s2)cc1	21	52*	-7	6	53*	-6	-12	51*	46	60*	8
Cc1nnc(-c2ccccc2)o1	4	9	-26	-10	-7	4	.	.	.	.	.
Cn1c(C(=O)Nc2ccc3c(c2)OCO3)cc2sccc21	-23	46	9	71*	63*	-5	59*	61*	88*	47	44
O=C(/C=C/c1cccc(O)c1)c1ccc(N2CCOCC2)cc1	-18	35	-22	78*	74*	4	-34	-23	-16	1	51*
O=C(COC(=O)c1cccc(NC(=O)c2ccco2)c1)c1ccc(Br)cc1	7	24	18	70*	72*	-8	8	61*	78*	37	33
Cc1cc2nc(-c3cccnc3SCC(=O)NCc3ccco3)[nH]c2cc1C	-290	74*	-13	84*	88*	8	91*	90*	98*	90*	86*
CSc1nnc(C)c(/C=C/Nc2ccc(F)cc2)n1	-2	-1	9	15	15	-23	.	.	.	.	.
SMILES	SENP8 block-1	SENP8 block-2	Apaf-1 inh	SENP6 block	SENP7 block	UBC13 inh	SENP8 confirm	SENP6 conf	SENP7 conf	Casp3 SENP sel	Luc interf
CCN(CC)S(=O)(=O)c1ccc2oc(Nc3ccccc3)nc2c1	15	32	6	55*	31	0	28	24	71*	25	-2
Cc1ccc(S(=O)(=O)CCC(=O)OCC(=O)N(C)c2ccccc2)cc1	-4	.	.	.	.	.	.	.	.	.	.
O=C(c1ccccc1)n1c(=S)nc2ccccn21	2	70*	13	78*	90*	-13	2	74*	93*	57*	15
Clc1ccc2oc(-c3ccccn3)nc2c1	-42	28	4	67*	57*	-9	33	56*	86*	78*	31
CCC(C)c1ccccc1NC(=O)c1cc2cccc([N+](=O)[O-])c2[nH]1 (stereo not drawn)	9	2	10	-10	7	-12	.	.	.	.	.
OC[C@@H]1CN(Cc2ccc(Cl)cc2)C[C@H](n2cnc3c(Nc4ccccc4)ncnc32)O1	-6	.	.	.	.	.	.	.	.	.	.
Cc1cccc(NC(=O)CNC(=O)[C@H]2O[C@@H](n3ccc(=O)[nH]c3=O)[C@H](O)[C@@H]2O)c1C	25	.	.	.	.	.	.	.	.	.	.
CCOc1ccc(CCN2C(=O)C(=O)N([C@H](CCCN(C)Cc3ccccc3)CNCc3ccccc3)C[C@@H]2C(C)C)cc1	.	10	26	8	-1	8	.	.	.	.	.
O=C(O)c1ccc(-c2noc(-c3ccccc3F)n2)cc1	7	96*	-7	99*	99*	0	100*	101*	104*	100*	95*
c1csc(-c2csc(-c3cccs3)n2)c1	-142	20	16	-16	55*	14	42	60*	82*	34	44
